Assay outcomes deposited in PubChem BioAssay by several laboratories.
Rev-RRE block = HIV Rev-RRE protein-RNA interaction inhibition. AID 704. hit rate 0.79% among 97,000. Rev peptide-RRE RNA binding, FRET. inhibition, % at 8 µM. P05866;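 active = inhibition above the screen-wide mean plus 3 SD, cut at about 35% in these data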;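 also: 0% = median DMSO wells and 100% = median Neomycin B control wells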
Target sequence (P05866 whole entry, looked up): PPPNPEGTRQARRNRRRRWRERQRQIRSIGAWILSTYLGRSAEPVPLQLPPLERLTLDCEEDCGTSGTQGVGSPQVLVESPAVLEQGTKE
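Assay system: labelled RRE RNA duplex and labelled Rev peptide / Medium: HEPES pH 7.5 salt buffer with EDTA / Reagent: labelled Rev peptide / Schedule: 5 + 15 min at 25 °C / Signal: FRET, excitation 480 nm, emission 540 nm donor and 671 nm acceptor / Benchmarks: DMSO and neomycin B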
CYP2C9 act = CYP2C9 (human) activation | activation factor at 5 µM | hit rate 1.4% among 96,000 | recombinant CYP2C9, luciferin-H conversion, luminescence; hits give high values; factor 1 = untreated enzyme, 0 = blocked | P11712;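 active = activation factor of 2 or more for CYP2C9 at a 5 µM dose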;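 also: 0 = sulfaphenazole-blocked wells and 1 = vehicle-only wells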
Target sequence (P11712 whole entry, looked up): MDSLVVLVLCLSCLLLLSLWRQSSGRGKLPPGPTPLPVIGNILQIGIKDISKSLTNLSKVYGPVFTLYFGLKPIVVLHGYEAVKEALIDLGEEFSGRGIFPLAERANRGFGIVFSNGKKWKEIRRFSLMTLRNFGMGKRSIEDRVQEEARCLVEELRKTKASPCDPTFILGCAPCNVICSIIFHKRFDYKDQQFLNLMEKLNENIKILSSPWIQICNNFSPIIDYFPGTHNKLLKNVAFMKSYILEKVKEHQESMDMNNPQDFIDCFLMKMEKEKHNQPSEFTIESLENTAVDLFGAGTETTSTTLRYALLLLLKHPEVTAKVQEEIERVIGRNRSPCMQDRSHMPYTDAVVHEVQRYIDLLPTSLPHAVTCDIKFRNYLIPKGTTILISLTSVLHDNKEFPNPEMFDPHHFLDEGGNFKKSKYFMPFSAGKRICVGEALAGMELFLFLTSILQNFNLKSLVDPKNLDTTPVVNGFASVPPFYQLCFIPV
Cav32 inh = blocks human Cav3.2 T-type calcium channel. hit rate 4% among 100,000. O95180. Cav3.2-expressing cells, Fluo-4 calcium fluorescence FDSS; hits give low values. B-score at 10 µM;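 active = single-dose well whose peak fluorescence ratio is a statistical outlier from its plate by either plate-standardised score or position-corrected B-score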
CYP2C19 inh = blocks human cytochrome P450 2C19. P33261. CYP2C19 Supersomes, luciferin-H EGE luminescence, 30 min. inhibition, % at 5 µM. hit rate 21% among 96,000;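 active = CYP2C19 inhibition above a set limit at 5 µM in the primary screen, cut at about 50% in these data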;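 also: plate controls were negative control wells for no effect and 2.5 mM tranylcypromine positive control for full effect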
CYP2C9 inh = inhibitors of human CYP2C9. P11712. CYP2C9 Supersomes, luciferin-H conversion, luminescence. inhibition, % at 5 µM. hit rate 20% among 96,000;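 active = blocking of liver enzyme CYP2C9 beyond about 50% at 5 µM, limit read from the data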
CYP2C19 act = activators of human cytochrome P450 2C19; P33261; recombinant CYP2C19, luciferin-H EGE luminescence; hits give high values; 0 = fully inhibited enzyme, 1 = untreated enzyme; activation factor at 5 µM; 96,000 tested, under 10 active; AID 1025;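 active = activation factor of at least 2 at 5 µM in the primary screen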;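 also: 0 = wells with 2.5 mM tranylcypromine and 1 = vehicle-only wells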
Active calls of the source: *; . = no result shown; [ ] = remark or other dose. Sampled rows, rich in hits. Any-hit rate of the full collection: about 27%.

SMILES	Rev-RRE block	CYP2C9 act	Cav32 inh	CYP2C19 inh	CYP2C9 inh	CYP2C19 act
COc1ccc(N(C)C(=O)c2cnc(N3CCN(c4ncccn4)CC3)c3ccccc23)cc1	1	0.3	.	79*	69*	0.2
CC1CCCC(C)N1C(=O)Cn1c(=O)sc2ccccc21 (stereo not given)	.	1	1.2	67*	4	0.3
Cc1ccccc1NC(=O)CSc1nc2c(c(-c3ccco3)c1C#N)CCCC2	8	0.7	0.55	43	27	0.6
Cc1onc(-c2ccccc2)c1C(=O)n1cccn1	7	0.9	0.77	41	7	0.6
CCOC(=O)c1c(C)[nH]c(C(=O)CN2CC(C)OC(C)C2)c1C (stereo not given)	0	0.8	-0.1	28	17	0.7
Cc1ccc(S(=O)(=O)N/N=C/c2ccc(C(=O)O)cc2)cc1	9	1.1	-1	-11	-12	1.1
O=c1cc(C(Cl)(Cl)Cl)oc2c1ccc1ccccc12	8	0.4	-0.28	56*	65*	0.4
CCCCOc1ccc(-c2nnc(-c3ccncc3)o2)cc1	.	0.5	-0.23	96*	54*	0
C=CCSC1=C(C#N)C(c2ccccc2Cl)CC(=O)N1 (stereo not given)	2	0.5	-0.0018	73*	50	0.3
O=C(Nc1cc(C(F)(F)F)ccc1N1CCOCC1)c1ccc(F)cc1	6	0.9	-0.89	77*	8	0.2
Cc1ccc(S(=O)(=O)NC(=O)c2cc(C)n(-c3cc(S(=O)(=O)N4CCOCC4)ccc3N3CCCC3)c2C)cc1	-4	0.7	0.13	-7	28	1.1
CCO[C@H]1OC(C(=O)N2CCN(Cc3ccc4c(c3)OCO4)CC2)=C[C@@H](C(C)(C)C)[C@@H]1CCCO	.	.	-1.6	.	.	.
COc1ccc(-c2c(-c3ccsc3)oc3ccc(N4CCOCC4)cc23)cc1	.	.	0.33	.	.	.
NC(=O)C1CCN(C(=O)CSc2nc3ccccc3[nH]2)CC1	9	0.9	0.22	4	7	1
CC(C)c1cc(C(C)C)c(S(=O)(=O)N2c3ccccc3[C@]3(Br)C[C@H]4C(=O)N[C@@H](Cc5ccccc5)C(=O)N4[C@H]23)c(C(C)C)c1	.	.	-0.86	.	.	.
CCNC(=O)C1CC(=O)OC12CCCCC2 (stereo not given)	2	1	0.61	31	0	0.7
CN(Cc1ccccc1)C(=O)CSc1nnc(-c2ccco2)n1-c1ccccc1	6	0.8	-0.26	23	18	0.8
Cc1cc(OCC(=O)NCC(C)C)cc(C)c1Br	12	1.8	-2.6	16	-79	0.8
COc1ccc(S(=O)(=O)Nc2cc(C)nn2-c2ccccc2)cc1	5	0	-0.49	18	98*	0.8
CCOC(=O)COc1ccc(S(=O)(=O)NCCC2=CCCCC2)cc1	9	0.9	-0.98	25	9	0.8
C=CCN1C(=O)CSc2ccc(C(=O)NCc3ccco3)cc21	-2	1	-0.025	8	4	0.9
CCN(CC)CCCN1C(=O)c2oc3ccccc3c(=O)c2C1c1cccs1 (stereo not given)	7	0.8	-1.5	-13	24	1.1
CC(C)CC1(C(=O)NCc2cc(F)cc(C(F)(F)F)c2)C=CCN1C(=O)c1ccccc1 (stereo not given)	.	.	-1.4	.	.	.
O=C(CCNS(=O)(=O)c1ccc(Cl)cc1)NCc1cccnc1	2	0.8	-0.043	44	24	0.6
Cc1ccc(S(=O)(=O)N(C)CCCC(=O)n2nc(C)cc2C)cc1	3	1.9	-0.77	89*	-89	0.1
SMILES	Rev-RRE block	CYP2C9 act	Cav32 inh	CYP2C19 inh	CYP2C9 inh	CYP2C19 act
CCN(CC)S(=O)(=O)c1ccc(NC(=O)COC(=O)c2ccc(-n3nc(C)cc3C)cc2)cc1	12	0.3	-1.2	85*	71*	0.2
CCC(CC)C(=O)NCCc1cc2cc(C)c(C)cc2[nH]c1=O	.	0.4	.	28	63*	0.7
Cc1cccc(N=c2oc3cc(O)ccc3cc2C(N)=O)c1	47*	0.3	0.51	18	69*	0.8
COc1nc(N(CC(N)=O)S(=O)(=O)c2ccccc2)nc(C)c1Cl	5	.	0.33	.	.	.
Cc1ccc(-c2nc3ccccc3[nH]2)s1	27	0.7	1.7	40	33	0.6
COc1cc(C2CC(=O)c3c([nH]c(C(=O)OCCOC(C)C)c3C)C2)cc(OC)c1OC (stereo not given)	2	0.2	-4.7*	34	79*	0.7
CN(c1ccccc1C(=O)Nc1ccccc1C(=O)NCc1ccco1)S(C)(=O)=O	1	0.5	-0.074	29	47	0.7
O=C(CSc1nc(Nc2ccccc2)nc(N2CCOCC2)n1)Nc1ccc2c(c1)OCCO2	8	0.4	-1.9	61*	60*	0.4
CCCOc1ccccc1-n1sc2c(c1=S)-c1cc(OC)cc3c1N(C(=O)C3=O)C2(C)C	10	0.2	0.57	62*	80*	0.4
O=[N+]([O-])c1ccc(Sc2ccccc2Cl)nc1	5	1	-2.1	62*	1	0.4
CCCn1nc(-c2ccccc2)c2nc3ccccc3nc21	94*[fluorescence artefact?]	1	-2.2	4	-1	1
CCSc1nnc(-c2cccc(S(=O)(=O)N(CC)CC)c2)n1Cc1ccccc1	3	0.2	-2	90*	76*	0.1
c1ccc2c(-c3nc4ncccc4o3)cccc2c1	8	3.3*	.	-1	-228	1
Cc1nc2nc(NCc3cccs3)nn2c(C)c1Cl	13	0.9	0.11	-3	10	1
COc1ccccc1N(C(C)=O)C1SC(=O)N(c2ccccc2)C1=O (stereo not given)	-2	1.1	1.2	54*	-7	0.5
CCCN1C(=O)/C(=C/c2ccc(C)s2)NC1=S	5	.	-1.5	.	.	.
Cc1nnc(SCC(=O)Nc2sc3c(c2C#N)CCCCC3)n1N	6	1	-0.011	1	3	1
O=C(NCCN1CCOCC1)C1CCN(Cc2ccccc2O)CC1	12	0.9	0.011	-16	8	1.2
O=C(NC1CCCCC1)c1ccccc1NC(=O)C1CC1	1	.	0.24	.	.	.
CCOc1ccccc1N1CCN(C(=O)c2cccc(-c3ccc(O)cc3)c2)CC1	8	0.1	.	74*	87*	0.3
N#CCCN(C(=O)CSc1ccc2c(c1)OCCO2)c1ccccc1	.	0.4	.	93*	56*	0.1
CCOC(=O)c1c(NC(=O)CSc2nnc(Cc3ccccc3)o2)sc(C(C)=O)c1C	-3	0.5	-1.6	39	52*	0.6
